Key:
[1] = Ratio of effective dose of morphine at 48 hr after antagonism treatment by icv administration in mouse (4.8 nmol) divided by its control ED50; type: functional
How it was run: (§1)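 Mice got antagonist icv at 4.8 nmol/mouse. At set times afterwards, morphine was given sc, and radiant heat tail-flick antinociception was measured 30 min later. The morphine ED50 was divided by the control ED50. Results are given with 95% confidence limits from three or four animals.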

Mus musculus [2] = assay: Equivalent antagonist potencies of compound was measured after 24 hr of icv administration; antagonist dose; type: functional
[3] = Ratio of effective dose of morphine at 72 hr after antagonism treatment by icv administration in mouse (4.8 nmol) divided by its control ED50; type: functional; how it was run: as §1
[4] = (§2) Ratio of effective dose of morphine at 24 hr after antagonism treatment by sc administration in mouse divided by its control; type: functional
How it was run: (§3)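 Mice got antagonist sc at 5 mg/kg. At 30 min or 24 h, sc morphine was given 30 min before radiant heat tail-flick testing. The morphine ED50 was divided by the control ED50, with 95% confidence limits from three or four animals.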

[5] = (§4) Ratio of effective dose of morphine at 2 hr after antagonist treatment by icv administration in mouse (4.8 nmol) divided by its control; type: functional; how it was run: as §1
[6] = Inhibitory concentration of ethylketazocine determined after treating with conjugate for 60 min of guinea pig ileum then divided by control IC50 in same preparation; type: functional
How it was run: (§5)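 Electrically stimulated guinea pig ileum was incubated with conjugate (1 × 10^-6 M) for 60 min, then washed ≥40 times with buffer. The agonist IC50 (ethylketazocine or morphine) was then divided by the control IC50 in the same preparation. Assays were run in triplicate, with se reported.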

[7] = (§6) Ratio of effective dose of morphine at 24 hr after antagonism treatment by icv administration in mouse (4.8 nmol) divided by its control ED50; type: functional; how it was run: as §1
Mus musculus [8] = assay: Equivalent antagonist potencies of compound was measured after 24 hr of sc administration; antagonist dose; type: functional
[9] = Ratio of Equivalent antagonist potencies after 24 hr of icv administration/Equivalent antagonist potencies after 24 hr of sc administration was determined; type: functional
[10] = (§7) Ratio of effective dose of morphine at 30 min after antagonism treatment by sc administration in mouse divided by its control; type: functional; how it was run: as §3
Mu-type opioid receptor [11] = target: Mu-type opioid receptor (Mus musculus, UniProt P42866); assay: Inhibitory concentration against mu-opioid receptor in mouse vas deferens
Sequence of Mu-type opioid receptor (Mus musculus, UniProt P42866) (P42866 whole entry): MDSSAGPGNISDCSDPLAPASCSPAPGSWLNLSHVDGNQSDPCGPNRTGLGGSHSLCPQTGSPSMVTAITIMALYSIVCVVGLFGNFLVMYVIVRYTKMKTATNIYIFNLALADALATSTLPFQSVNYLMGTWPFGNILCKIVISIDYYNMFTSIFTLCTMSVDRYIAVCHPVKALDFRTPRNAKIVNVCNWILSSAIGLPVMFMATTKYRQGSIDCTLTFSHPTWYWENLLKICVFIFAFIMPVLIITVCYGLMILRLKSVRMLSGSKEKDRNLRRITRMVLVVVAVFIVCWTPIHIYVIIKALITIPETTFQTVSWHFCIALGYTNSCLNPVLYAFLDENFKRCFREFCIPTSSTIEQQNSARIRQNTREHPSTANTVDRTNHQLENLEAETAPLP
How it was run: (§8)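 Electrically stimulated guinea pig ileum longitudinal muscle or mouse vas deferens. Agonist IC50 for inhibition of the stimulated response was determined as described previously.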

Mu-type opioid receptor [12] = target: Mu-type opioid receptor (Cavia porcellus, UniProt P97266); assay: Inhibitory concentration against mu-opioid receptor in guinea pig ileum; type: tissue-based; how it was run: as §8
Sequence of Mu-type opioid receptor (Cavia porcellus, UniProt P97266) (P97266 whole entry): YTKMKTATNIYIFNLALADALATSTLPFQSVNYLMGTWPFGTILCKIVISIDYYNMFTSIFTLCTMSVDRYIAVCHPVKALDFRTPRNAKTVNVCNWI

[13] = Inhibitory concentration of morphine determined after treating with conjugate for 60 min of guinea pig ileum then divided by control IC50 in same preparation; type: functional; how it was run: as §5
[14] = Ratio of effective dose of morphine at 24 hr after antagonism treatment by icv administration (4.8 nmol) divided by its control ED50; type: functional
How it was run: (§9)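 Mice, radiant heat tail-flick. Antagonist given icv at 4.8 nmol/mouse. At the stated interval afterwards, morphine was given sc and the test read 30 min later. Morphine ED50 after treatment was divided by control ED50. 95% confidence limits come from three or four animals.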

Mus musculus [15] = assay: Equivalent antagonist potencies of compound was measured after 24 hr of sc administration; type: functional
[16] = Ratio of effective dose of morphine at 2 hr after antagonist treatment by icv administration (4.8 nmol) divided by its control; type: functional; how it was run: as §9
Mus musculus [17] = assay: Equivalent antagonist potencies of compound was measured after 24 hr of icv administration; type: functional
[18] = Ratio of effective dose of morphine at 30 min after antagonism treatment by sc administration divided by its control; type: functional
How it was run: (§10)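 Mice, radiant heat tail-flick. Antagonist given sc at 5 mg/kg. At the stated interval, sc morphine was given 30 min before testing. Post-treatment morphine ED50 was divided by control ED50. 95% confidence limits come from three or four animals.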

[19] = Ratio of effective dose of morphine at 24 hr after antagonism treatment by sc administration divided by its control; type: functional; how it was run: as §10
[20] = Ratio of effective dose of morphine at 72 hr after antagonism treatment by icv administration (4.8 nmol) divided by its control ED50; type: functional; how it was run: as §9
[21] = Ratio of Equivalent antagonist potencies after 24 hr of icv administration/Equivalent antagonist potencies after 24 hr of sc administration in mice was determined; type: functional
[22] = Ratio of effective dose of morphine at 24 hr after antagonism treatment by icv administration in mice (4.8 nmol) divided by its control ED50; type: functional; how it was run: as §1
[23] = Ratio of effective dose of morphine at 30 min after antagonism treatment by sc administration in mice divided by its control; type: functional; how it was run: as §3
Mus musculus [24] = assay: Equivalent antagonist potencies of compound was measured after 24 hr of icv administration in mice; antagonist dose; type: functional
[25] = Ratio of effective dose of morphine at 24 hr after antagonism treatment by sc administration in mice divided by its control); type: functional; how it was run: as §3
[26] = Ratio of effective dose of morphine at 2 hr after antagonist treatment by icv administration in mice (4.8 nmol) divided by its control; type: functional; how it was run: as §1
Mus musculus [27] = assay: Equivalent antagonist potencies of compound was measured after 24 hr of sc administration in mice; antagonist dose; type: functional
Mus musculus [28] = assay: as §2; type: functional; how it was run: as §3
Mus musculus [29] = assay: as §4; type: functional; how it was run: as §1
Mus musculus [30] = assay: as §6; type: functional; how it was run: as §1
Mus musculus [31] = assay: as §7; type: functional; how it was run: as §3

COC(=O)CC(SCC(N)C(=O)O)C(=O)N[C@@H]1CC[C@@]2(O)[C@H]3Cc4ccc(O)c5c4[C@@]2(CCN3CC2CC2)[C@H]1O5 (stereo not given in full)
Ratio [1]: 2.8
Inhibition (Mus musculus [2]): 0.004 µM/kg
Ratio [3]: 1.3
Ratio [4]: 1.3
Ratio [5]: 4.8
Ratio [6]: 1
Ratio [7]: 42.2
Inhibition (Mus musculus [8]): 5 µM/kg
Ratio [9]: 1250
Ratio [10]: 1.4
IC50 (Mu-type opioid receptor [11]): 140 nM
IC50 (Mu-type opioid receptor [12]): 22 nM
Ratio [13]: 1.7

COC(=O)/C=C/C(=O)N[C@@H]1CC[C@@]2(O)[C@H]3Cc4ccc(O)c5c4[C@@]2(CCN3CC2CC2)[C@H]1O5
Ratio [14]: 6.6
Inhibition (Mus musculus [15]): 2.5 µM/kg
Ratio [6]: 1.1
Ratio [16]: 9.7
Inhibition (Mus musculus [17]): 0.034 µM/kg
Ratio [18]: 3.9
Ratio [19]: 3.9
Ratio [9]: 74
Ratio [20]: 2.4
IC50 (Mu-type opioid receptor [11]): 82 nM
IC50 (Mu-type opioid receptor [12]): 4.8 nM
Ratio [13]: 19.5

COC(=O)CC(SCC(NC(=O)CCC(N)C(=O)O)C(=O)NCC(=O)O)C(=O)N[C@@H]1CC[C@@]2(O)[C@H]3Cc4ccc(O)c5c4[C@@]2(CCN3CC2CC2)[C@H]1O5 (stereo not given in full)
Ratio [6]: 0.3
Ratio [21]: 83
Ratio [22]: 6.3
Ratio [23]: 3.8
Inhibition (Mus musculus [24]): 0.036 µM/kg
Ratio [25]: 2.6
Ratio [26]: 3.1
IC50 (Mu-type opioid receptor [11]): 280 nM
IC50 (Mu-type opioid receptor [12]): 41 nM
Ratio [13]: 1.2
Inhibition (Mus musculus [27]): 3 µM/kg

NC(CSCC(=O)N[C@@H]1CC[C@@]2(O)[C@H]3Cc4ccc(O)c5c4[C@@]2(CCN3CC2CC2)[C@H]1O5)C(=O)O (stereo not given in full)
Ratio (Mus musculus [28]): 1.3
Ratio (Mus musculus [29]): 3
Ratio (Mus musculus [30]): 0.57
Ratio (Mus musculus [31]): 3

Reference: ChEMBL document CHEMBL1126907, “Possible contribution of a glutathione conjugate to the long-duration action of beta-funaltrexamine” (J Med Chem, 1993)
